According to ChEMBL document CHEMBL3779892, “Increasing the binding affinity of VEGFR-2 inhibitors by extending their hydrophobic interaction with the active site: Design, synthesis and biological evaluation of 1-substituted-4-(4-methoxybenzyl)phthalazine derivatives” (Eur J Med Chem, 2016):

Tests used:
Format in all cases: functional
[1] = Growth inhibition of human PC3 cells at 10 uM after 48 hrs by sulforhodamine B assay; conditions: PC-3, 48 h, read-out: GI
How it was run: (§1)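 Run at NCI on the 60-line panel. Cells grown in RPMI 1640 with 5% FBS and 2 mM L-glutamine, plated at 5000–40,000 cells/well by doubling time, and held 24 h at 37 °C before dosing. Drug (DMSO stock) given at a single final 10 µM in triplicate wells for 48 h. Adherent cells fixed with cold TCA (10% final), suspension cells with 16% TCA. SRB stain read at 515 nm. Percent growth from Tz, C and Ti.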

ACHN = assay: Growth inhibition of human ACHN cells at 10 uM after 48 hrs by sulforhodamine B assay; conditions: read-out: GI; how it was run: as §1
K562 = assay: Growth inhibition of human K562 cells at 10 uM after 48 hrs by sulforhodamine B assay; conditions: K562, 48 h, read-out: GI; how it was run: as §1
[2] = Growth inhibition of human OVCAR5 cells at 10 uM after 48 hrs by sulforhodamine B assay; conditions: OVCAR-5, 48 h, read-out: GI; how it was run: as §1
HT-29 = assay: Growth inhibition of human HT-29 cells at 10 uM after 48 hrs by sulforhodamine B assay; conditions: HT-29, 48 h, read-out: GI; how it was run: as §1
[3] = Growth inhibition of human RPMI8226 cells at 10 uM after 48 hrs by sulforhodamine B assay; conditions: RPMI-8226, 48 h, read-out: GI; how it was run: as §1
[4] = Growth inhibition of human SF295 cells at 10 uM after 48 hrs by sulforhodamine B assay; conditions: SF-295, 48 h, read-out: GI; how it was run: as §1
[5] = Growth inhibition of human SF268 cells at 10 uM after 48 hrs by sulforhodamine B assay; conditions: SF-268, 48 h, read-out: GI; how it was run: as §1
[6] = Growth inhibition of human HCT116 cells at 10 uM after 48 hrs by sulforhodamine B assay; conditions: HCT-116, 48 h, read-out: GI; how it was run: as §1
Malme-3M = assay: Growth inhibition of human MALME-3M cells at 10 uM after 48 hrs by sulforhodamine B assay; conditions: read-out: GI; how it was run: as §1
[7] = Growth inhibition of human SKOV3 cells at 10 uM after 48 hrs by sulforhodamine B assay; conditions: SK-OV-3, 48 h, read-out: GI; how it was run: as §1
A549 = assay: Growth inhibition of human A549 cells at 10 uM after 48 hrs by sulforhodamine B assay; conditions: A549, 48 h, read-out: GI; how it was run: as §1
NCI-H460 = assay: Growth inhibition of human NCI-H460 cells at 10 uM after 48 hrs by sulforhodamine B assay; conditions: NCI-H460, 48 h, read-out: GI; how it was run: as §1
MCF7 = assay: Growth inhibition of human MCF7 cells at 10 uM after 48 hrs by sulforhodamine B assay; conditions: MCF7, 48 h, read-out: GI; how it was run: as §1
[8] = Growth inhibition of human RXF393 cells at 10 uM after 48 hrs by sulforhodamine B assay; conditions: RXF 393, 48 h, read-out: GI; how it was run: as §1
MDA-MB-468 = assay: Growth inhibition of human MDA-MB-468 cells at 10 uM after 48 hrs by sulforhodamine B assay; conditions: MDA-MB-468, 48 h, read-out: GI; how it was run: as §1
[9] = Growth inhibition of human UO31 cells at 10 uM after 48 hrs by sulforhodamine B assay; conditions: UO-31, 48 h, read-out: GI
How it was run: (§2)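 NCI-60 panel, adherent cells grown in RPMI 1640 with 5% FBS and 2 mM L-glutamine, plated at 5000–40,000 cells/well and preincubated 24 h at 37 °C, 5% CO2. 10 µM final compound from DMSO stock, triplicate wells, 48 h. Fixed with cold TCA (10% final, 60 min, 4 °C) and stained with 0.4% SRB. Absorbance read at 515 nm; growth calculated against time-zero and control wells.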

[10] = Growth inhibition of human OVCAR8 cells at 10 uM after 48 hrs by sulforhodamine B assay; conditions: OVCAR-8, 48 h, read-out: GI; how it was run: as §1
[11] = Growth inhibition of human HCC2998 cells at 10 uM after 48 hrs by sulforhodamine B assay; conditions: HCC 2998, 48 h, read-out: GI; how it was run: as §1
[12] = Growth inhibition of human LOXIMVI cells at 10 uM after 48 hrs by sulforhodamine B assay; conditions: LOX IMVI, read-out: GI; how it was run: as §1
[13] = Growth inhibition of human SNB19 cells at 10 uM after 48 hrs by sulforhodamine B assay; conditions: SNB-19, 48 h, read-out: GI; how it was run: as §1
[14] = Growth inhibition of human HCT15 cells at 10 uM after 48 hrs by sulforhodamine B assay; conditions: HCT-15, 48 h, read-out: GI; how it was run: as §1
SN12C = assay: Growth inhibition of human SN12C cells at 10 uM after 48 hrs by sulforhodamine B assay; conditions: read-out: GI; how it was run: as §1
KM12 = assay: Growth inhibition of human KM12 cells at 10 uM after 48 hrs by sulforhodamine B assay; conditions: KM12, 48 h, read-out: GI; how it was run: as §1
M14 = assay: Growth inhibition of human M14 cells at 10 uM after 48 hrs by sulforhodamine B assay; conditions: M14, 48 h, read-out: GI; how it was run: as §1
[15] = Growth inhibition of human COLO205 cells at 10 uM after 48 hrs by sulforhodamine B assay; conditions: COLO 205, 48 h, read-out: GI; how it was run: as §1
CCRF-CEM = assay: Growth inhibition of human CCRF-CEM cells at 10 uM after 48 hrs by sulforhodamine B assay; conditions: read-out: GI; how it was run: as §1
SK-MEL-5 = assay: Growth inhibition of human SK-MEL-5 cells at 10 uM after 48 hrs by sulforhodamine B assay; conditions: SK-MEL-5, 48 h, read-out: GI; how it was run: as §1
SR = assay: Growth inhibition of human SR cells at 10 uM after 48 hrs by sulforhodamine B assay; conditions: read-out: GI
How it was run: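 NCI-60 screen. Cells were grown in RPMI 1640 with 5% FBS and 2 mM L-glutamine, plated at 5000–40,000 cells/well and held 24 h at 37 °C, 5% CO2. Single 10 µM final dose from DMSO stock, triplicate wells, 48 h. Settled cells were fixed with 80% TCA (16% final) and stained with 0.4% SRB. Dye was solubilized in 10 mM Tris and read at 515 nm. Growth was calculated against time-zero and untreated wells.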

SK-MEL-28 = assay: Growth inhibition of human SK-MEL-28 cells at 10 uM after 48 hrs by sulforhodamine B assay; conditions: SK-MEL-28, 48 h, read-out: GI; how it was run: as §1
[16] = Growth inhibition of human SW620 cells at 10 uM after 48 hrs by sulforhodamine B assay; conditions: SW-620, 48 h, read-out: GI; how it was run: as §2
[17] = Growth inhibition of human HOP92 cells at 10 uM after 48 hrs by sulforhodamine B assay; conditions: HOP-92, 48 h, read-out: GI; how it was run: as §1
[18] = Growth inhibition of human BT549 cells at 10 uM after 48 hrs by sulforhodamine B assay; conditions: BT-549, 48 h, read-out: GI; how it was run: as §1
[19] = Growth inhibition of human OVCAR4 cells at 10 uM after 48 hrs by sulforhodamine B assay; conditions: OVCAR-4, 48 h, read-out: GI; how it was run: as §1

SMILES	inhibition of growth at 10 µM [1] [%]	inhibition of growth at 10 µM (ACHN) [%]	inhibition of growth at 10 µM (K562) [%]	inhibition of growth at 10 µM [2] [%]	inhibition of growth at 10 µM (HT-29) [%]	inhibition of growth at 10 µM [3] [%]	inhibition of growth at 10 µM [4] [%]	inhibition of growth at 10 µM [5] [%]	inhibition of growth at 10 µM [6] [%]	inhibition of growth at 10 µM (Malme-3M) [%]	inhibition of growth at 10 µM [7] [%]	inhibition of growth at 10 µM (A549) [%]	inhibition of growth at 10 µM (NCI-H460) [%]	inhibition of growth at 10 µM (MCF7) [%]	inhibition of growth at 10 µM [8] [%]	inhibition of growth at 10 µM (MDA-MB-468) [%]	inhibition of growth at 10 µM [9] [%]	inhibition of growth at 10 µM [10] [%]	inhibition of growth at 10 µM [11] [%]	inhibition of growth at 10 µM [12] [%]	further results
COc1ccc(Cc2nnc(Nc3cccc(C(F)(F)F)c3)c3ccccc23)cc1	49	31	49	< 30	49	87	38	< 30	56	< 30	< 30	57	50	35	34	42	66	35	31	< 30	inhibition of growth at 10 µM [13]: 45%; inhibition of growth at 10 µM [14]: 41%; inhibition of growth at 10 µM (SN12C): 46%; inhibition of growth at 10 µM (KM12): 40%; inhibition of growth at 10 µM (M14): < 30%; inhibition of growth at 10 µM [15]: < 30%; inhibition of growth at 10 µM (CCRF-CEM): 39%; inhibition of growth at 10 µM (SK-MEL-5): < 30%; inhibition of growth at 10 µM (SR): 52%; inhibition of growth at 10 µM (SK-MEL-28): < 30%; inhibition of growth at 10 µM [16]: < 30%; inhibition of growth at 10 µM [17]: 63%; inhibition of growth at 10 µM [18]: < 30%; inhibition of growth at 10 µM [19]: 31%
COc1ccc(Cc2nnc(Nc3ccccc3)c3ccccc23)cc1	< 30	< 30	< 30	< 30	< 30	58	< 30	< 30	< 30	< 30	< 30	< 30	< 30	< 30	< 30	< 30	38	< 30	< 30	< 30	inhibition of growth at 10 µM [13]: < 30%; inhibition of growth at 10 µM [14]: < 30%; inhibition of growth at 10 µM (SN12C): < 30%; inhibition of growth at 10 µM (KM12): < 30%; inhibition of growth at 10 µM (M14): < 30%; inhibition of growth at 10 µM [15]: < 30%; inhibition of growth at 10 µM (CCRF-CEM): < 30%; inhibition of growth at 10 µM (SK-MEL-5): < 30%; inhibition of growth at 10 µM (SR): 30%; inhibition of growth at 10 µM (SK-MEL-28): < 30%; inhibition of growth at 10 µM [16]: < 30%; inhibition of growth at 10 µM [17]: 49%; inhibition of growth at 10 µM [18]: < 30%; inhibition of growth at 10 µM [19]: < 30%
COc1ccc(Cc2nnc(Nc3ccc(NC(=O)Nc4ccc(OC)cc4)cc3)c3ccccc23)cc1	30	32	< 30	< 30	34	91	81	< 30	34	31	< 30	< 30	< 30	30	100	< 30	< 30	< 30	< 30	< 30	inhibition of growth at 10 µM [13]: < 30%; inhibition of growth at 10 µM [14]: 39%; inhibition of growth at 10 µM (SN12C): < 30%; inhibition of growth at 10 µM (KM12): 39%; inhibition of growth at 10 µM (M14): < 30%; inhibition of growth at 10 µM [15]: < 30%; inhibition of growth at 10 µM (CCRF-CEM): 40%; inhibition of growth at 10 µM (SK-MEL-5): < 30%; inhibition of growth at 10 µM (SR): 39%; inhibition of growth at 10 µM (SK-MEL-28): < 30%; inhibition of growth at 10 µM [16]: < 30%; inhibition of growth at 10 µM [17]: < 30%; inhibition of growth at 10 µM [18]: 31%; inhibition of growth at 10 µM [19]: < 30%
